Measurements taken from PubChem BioAssay AID2609 (Broad Institute, 2010).
pEC50: −log10 of the molar value.

What follows are compounds tested on BJeLR fibroblasts viability, Alamar Blue fluorescence, 48 h (assay: cytotoxicity toward Ras-transformed BJeLR fibroblasts, dose response, cell-based, alamar blue fluorescence, powder samples (AID 2609)).
Method in brief: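 Technique: Alamar blue fluorescence, excitation 544 nm, emission 590 nm / Medium: DMEM plus M199 with heat-inactivated fetal bovine serum / Timing: 48 h compound exposure, 37 °C, then ~16 h alamar blue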

First: C=CCOc1ccccc1CN(C(=O)CCl)c1ccc2c(c1)OCO2
Second: COc1ccc(N(C(=O)CCl)C(C(=O)NCCc2ccccc2)c2cccs2)cc1Cl (centres undefined)
The pEC50 of the first is 0.88 log units lower: 5.12 for the first, 6.00 for the second.

COC(=O)[C@@H]1Cc2c([nH]c3ccccc23)C(C)(C)N1C(=O)CCl and Cc1ccc(C2CC(c3cccs3)=NN2C(=O)CCl)cc1 (centres undefined) are within 0.2 log units of each other in pEC50: 5.40 for the first, 5.53 for the second.

CCCCCCCN(C(=O)CCl)c1cccc(C)c1 and COc1cccc(N(C(=O)CCl)C(C(=O)NCCc2ccccc2)c2cccs2)c1 (centres undefined) are within 0.2 log units of each other in pEC50: 5.46 for the first, 5.63 for the second.

First: COc1ccc(N(C(=O)CCl)C(C(=O)NCCc2ccccc2)c2cccs2)cc1 (centres undefined)
Second: COc1ccc(C(C(=O)NC2CCCCC2)N(C(=O)CCl)c2ccc(C)cc2)cc1 (centres undefined)
The pEC50 of the first is 0.69 log units higher: 5.77 for the first, 5.08 for the second. The first is the more potent here.

Going from O=C(CCl)N=c1sccn1Cc1ccccc1Cl to Nc1nc(CCl)nc(Nc2ccc3ccccc3c2)n1, the pEC50 rises from 5.31 to 5.60 (0.29 log units).

CCOc1ccc(Nc2nc(N)nc(CCl)n2)cc1 and COc1ccc(C(C(=O)NC2CCCCC2)N(C(=O)CCl)c2cccc(Cl)c2)cc1 (centres undefined) are within 0.2 log units of each other in pEC50: 5.66 for the first, 5.50 for the second.

First: Cc1ccc(N(C(=O)CCl)C(C(=O)NC2CCCCC2)c2cccnc2)cc1C (centres undefined)
Second: COc1ccc(CN(CCC(c2ccccc2)c2ccc(OC(C)C)cc2)C(=O)CCl)cc1OC (centres undefined)
The pEC50 of the first is 0.20 log units lower: 5.85 for the first, 6.05 for the second.
